ChEMBL document CHEMBL1146074, “Design and synthesis of 1-indol-1-yl-propan-2-ones as inhibitors of human cytosolic phospholipase A2alpha” (J Med Chem, 2006)
Calls of active or inactive are those of the source. The rule behind the calls is not given here.

Key:
[1] = target: T1, Cytosolic phospholipase A2 (Homo sapiens, UniProt P47712); assay: Inhibition of cPLA2alpha activity assessed by A23187-induced arachidonic acid release in human platelet; format: functional
T1 sequence (P47712 whole entry): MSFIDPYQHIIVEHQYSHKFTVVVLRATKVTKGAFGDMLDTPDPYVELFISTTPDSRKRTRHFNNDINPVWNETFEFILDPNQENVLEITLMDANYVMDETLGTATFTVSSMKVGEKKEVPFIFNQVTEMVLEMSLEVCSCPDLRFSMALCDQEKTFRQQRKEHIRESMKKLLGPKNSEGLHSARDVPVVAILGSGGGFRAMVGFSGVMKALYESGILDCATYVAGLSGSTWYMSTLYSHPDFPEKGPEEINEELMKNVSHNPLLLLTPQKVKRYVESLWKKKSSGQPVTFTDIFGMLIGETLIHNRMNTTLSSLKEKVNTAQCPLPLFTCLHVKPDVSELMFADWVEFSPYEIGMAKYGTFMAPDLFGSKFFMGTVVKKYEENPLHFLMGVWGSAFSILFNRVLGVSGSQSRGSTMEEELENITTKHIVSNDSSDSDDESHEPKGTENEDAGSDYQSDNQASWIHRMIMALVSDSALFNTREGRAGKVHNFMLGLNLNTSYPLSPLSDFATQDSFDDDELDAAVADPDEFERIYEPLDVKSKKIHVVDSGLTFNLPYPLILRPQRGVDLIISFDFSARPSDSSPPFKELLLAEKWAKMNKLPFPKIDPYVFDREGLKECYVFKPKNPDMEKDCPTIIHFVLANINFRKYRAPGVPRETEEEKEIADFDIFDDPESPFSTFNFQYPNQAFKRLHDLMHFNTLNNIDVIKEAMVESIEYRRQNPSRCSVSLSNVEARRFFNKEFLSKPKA
Method in brief: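 Intact human platelets stimulated with calcium ionophore A23187 (1 µM final) for 1 min, with ETYA added to block cyclooxygenase-1 and 12-lipoxygenase. Released arachidonic acid was measured by RP18 HPLC (acetonitrile/10 mM ammonium phosphate pH 7.4, 50:50) with UV at 200 nm, using an internal standard. IC50 values are means of at least two independent determinations.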

[2] = target: T1, Cytosolic phospholipase A2; assay: Inhibition of human isolated cPLA2-alpha by vesicle assay
Method in brief: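 Test compounds were at most 10 µM. Arachidonic acid formed was cleaned up by solid-phase extraction and quantified by reversed-phase HPLC with UV at 200 nm. IC50 values are means of at least two independent determinations.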

[3] = target: T1, Cytosolic phospholipase A2; assay: Inhibition of cPLA2-alpha activity assessed by TPA-induced arachidonic acid release in human platelet; format: functional
Method in brief: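 Intact human platelets stimulated with TPA (2 µM final) for 60 min, with the cyclooxygenase/12-lipoxygenase inhibitor ETYA added. Released arachidonic acid was quantified by RP18 HPLC with UV at 200 nm, using an internal standard. Parallel incubations without TPA were used to calculate specific hydrolysis. IC50 values are means of at least two independent determinations.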

[4] = target: T2, Cytosolic phospholipase A2 (Homo sapiens) (UniProt P47712); assay: Inhibition of cPLA2-alpha activity assessed by A23187-induced arachidonic acid release in human platelet at 10 uM; format: functional
T2 sequence (whole entry): T1 sequence (P47712 whole entry)
Method in brief: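 Intact human platelets, with the dual cyclooxygenase/12-lipoxygenase inhibitor ETYA added, stimulated with calcium ionophore A23187 (1 µM final) for 1 min. Arachidonic acid released was measured by reversed-phase HPLC with UV at 200 nm, using 3-(4-decyloxyphenyl)propanoic acid as internal standard. Percent inhibition was read at 10 µM test compound. Cell lysis was checked by turbidimetry.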

[5] = target: T2, Cytosolic phospholipase A2 (Homo sapiens); assay: Inhibition of human isolated cPLA2-alpha by vesicle assay at 10 uM

Row | SMILES | IC50 [1] [µM] | IC50 [2] [µM] | IC50 [3] [µM] | inhibition [4] | inhibition [5]
1 | CCCCCCCCCCOc1ccc(OCC(=O)COc2ccc(C(=O)O)cc2)cc1 | 0.25 |  |  |  | 
2 | CCCCCCCCc1ccc(OCC(=O)Cn2ccc3ccc(C(=O)O)cc32)cc1 | 4.7 | 1.1 |  |  | 
3 | CCCCCCCCCCOc1ccc(OCC(=O)Cn2cc(C(=O)OC)c3cc(C(=O)O)ccc32)cc1 | 0.57 | 0.0043 | 0.0009 |  | 
4 | CCCCCCCCc1ccc(OCC(=O)Cn2ccc3cc(Cl)ccc32)cc1 |  |  |  | inactive | inactive
5 | CCCCCCCCc1ccc(OCC(=O)Cn2ccc3c(C(=O)O)cccc32)cc1 |  |  |  | 40% | 40%
6 | CCCCCCCCc1ccc(OCC(=O)Cn2ccc3cc(C(N)=O)ccc32)cc1 | 0.77 | 0.12 |  |  | 
7 | CCCCCCCCc1ccc(OCC(=O)Cn2c(C(=O)O)cc3ccccc32)cc1 | 8 |  |  |  | inactive
8 | CCCCCCCCc1ccc(OCC(=O)Cn2cc(C(C)(C)C)c3cc(C(=O)O)ccc32)cc1 | 3.3 | 0.34 | 0.23 |  | 
9 | CCCCCCCCc1ccc(OCC(=O)Cn2cc(C#N)c3cc(C(=O)O)ccc32)cc1 | 0.37 | 0.015 | 0.011 |  | 
10 | CCCCCCCCc1ccc(OCC(=O)Cn2ccc3ccccc32)cc1 |  |  |  | 43% | inactive
11 | CCCCCCCCc1ccc(OCC(=O)Cn2cc(C(=O)O)c3ccccc32)cc1 |  |  |  | 40% | 40%
12 | CCCCCCCCc1ccc(OCC(=O)Cn2cc(C=O)c3cc(C(=O)O)ccc32)cc1 | 0.38 | 0.016 | 0.0097 |  | 
13 | CCCCCCCCc1ccc(OCC(=O)Cn2cc(Cl)c3cc(C(=O)O)ccc32)cc1 | 1.5 | 0.11 | 0.12 |  | 
14 | CCCCCCCCc1ccc(OCC(=O)Cn2cc(C(C)=O)c3cc(C(=O)O)ccc32)cc1 | 1 | 0.016 | 0.0064 |  | 
15 | CCCCCCCCc1ccc(OCC(=O)Cn2ccc3cc(C#N)ccc32)cc1 |  |  |  | 46% | 25%
16 | CCCCCCCCc1ccc(OCC(=O)Cn2cc(C(=O)O)c3cc(C(=O)O)ccc32)cc1 | 6.5 | 0.89 | 0.56 |  | 
17 | CCCCCCCCc1ccc(OCC(=O)Cn2cc(C(=O)OC)c3cc(C(=O)O)ccc32)cc1 | 1.4 | 0.0049 | 0.0011 |  | 
18 | CCCCCCCCCCOc1ccc(OCC(=O)Cn2ccc3cc(C(=O)O)ccc32)cc1 | 0.21 | 0.02 | 0.0078 |  | 
19 | CCCCCCCCc1ccc(OCC(=O)Cn2ccc3cc(C(=O)OC)ccc32)cc1 |  |  |  | 40% | 36%
20 | CCCCCCCCc1ccc(OCC(=O)Cn2ccc3cc(C=O)ccc32)cc1 | 4.9 | 4.3 |  |  | 
21 | CCCCCCCCc1ccc(OCC(=O)Cn2ccc3cc(OC)ccc32)cc1 |  |  |  | 37% | inactive
22 | CCCCCCCCc1ccc(OCC(=O)Cn2ccc3cc(C)ccc32)cc1 |  |  |  | inactive | inactive
23 | CCCCCCCCc1ccc(OCC(=O)Cn2ccc3cc(C(=O)O)ccc32)cc1 | 0.41 |  | 0.018 |  | 
